Drawing on ChEMBL document CHEMBL1157301, “N-Methyl-4-hydroxy-2-pyridinone analogues from Fusarium oxysporum” (J Nat Prod, 2006), this text covers IC50, Activity and MIC for nine compounds.

What all share (type): functional, organism-based
One test concerns Aspergillus fumigatus. Description: Antifungal activity against Aspergillus fumigatus ATCC 90906 at 30 degC after 68 to 72 hrs.
In another test the test system is Cryptococcus neoformans. The test is described as follows: Antifungal activity against Cryptococcus neoformans ATCC 90113 at 30 degC after 68 to 72 hrs.
Test [1] concerns Candida albicans. Description: Antifungal activity against Candida albicans ATCC 90028 up to 50 ug/mL after 18 to 24 hrs at 37 degC.
In another test the test system is Fusarium verticillioides. The test is described as follows: Antifungal activity against Fusarium verticillioides up to 1 mg/mL by disk assay. The essentials:
(§1)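 Disk diffusion assay run as described by Alam et al., with captan as positive control; compounds tested up to 1mg/mL.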

The test system of the next test is Aspergillus flavus. Description: Antifungal activity against Aspergillus flavus up to 1 mg/mL by disk assay. The essentials: as §1
The test system of test [2] is Mycobacterium intracellulare. The test is described as follows: Antimycobacterial activity against Mycobacterium intracellular ATCC 23068 at 37 degC after 68 to 72 hrs. The essentials: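 Modified Franzblau microdilution. Samples in DMSO, serially diluted in 20% DMSO/saline, tested in duplicate. Inoculum in Middlebrook 7H9 broth with OADC and 5% Alamar Blue, pH 7.3. Incubated at 37 °C, 10% CO2, 68–72 h. Fluorescence read at 544ex/590em before and after incubation. IC50 from percent growth versus concentration; MIC is the lowest concentration with no detectable growth. Ciprofloxacin control.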

Test [3] deals with Candida albicans. Description: Antifungal activity against Candida albicans ATCC 90028 at 37 degC after 18 to 24 hrs.

Values after ≈ are worked out from the molar mass of the structure shown. Active and inactive are the calls of the source. The rule behind the calls is not given here.

In general, IC50 refers to the concentration at which inhibition is half-maximal. A low value points to higher potency. Compound `C[C@@H]1[C@H](O)[C@@H](C)/C=C/C=C/C=C/C=C/C=C/C=C/C=C/[C@H](O[C@@H]2O[C@H](C)[C@@H](O)[C@H](N)[C@@H]2O)C[C@@H]2O[C@](O)(C[C@@H](O)C[C@@H](O)[C@H](O)CC[C@@H](O)C[C@@H](O)CC(=O)O[C@H]1C)C[C@H](O)[C@H]2C(=O)O` [AMPHOTERICIN B] returned an IC50 in the test on Aspergillus fumigatus of 0.91 µg/mL (≈ 0.985 µM).

Consider `CCC(C)CC(C)/C=C(\C)C1OC(c2c(O)c([C@]3(O)CCC(=O)C[C@@H]3O)cn(C)c2=O)CC[C@@H]1C` (stereo not given in full), for which the values for the IC50 in the test on Cryptococcus neoformans and with Aspergillus fumigatus were 35 µg/mL (≈ 71.5 µM) and 2 µg/mL (≈ 4.08 µM), respectively. For the same compound, the result with Candida albicans [1], with Fusarium verticillioides and with Aspergillus flavus was inactive.

Broadly, the MIC is the lowest concentration found to suppress growth. The low end stands for inhibition by little substance, the high end for a need for much substance. In test [2], `O=C(O)c1cn(C2CC2)c2cc(N3CCNCC3)c(F)cc2c1=O` [CIPROFLOXACIN] showed an MIC of 0.63 µg/mL (≈ 1.9 µM).

With `CCC(C)CC(C)/C=C(\C)[C@@H]1O[C@H](c2c(O)c(-c3ccc(O)cc3)c[nH]c2=O)CC[C@H]1C` (stereo not given in full), the outcome (with Candida albicans [3]; with Cryptococcus neoformans; in test [2]; in the test with Aspergillus fumigatus; in the test on Fusarium verticillioides; in the test with Aspergillus flavus) was inactive.

Turning to `CC[C@H](C)[C@H]1C(=O)O[C@H](C(C)C)C(=O)N(C)[C@@H](C(C)C)C(=O)O[C@H](C(C)C)C(=O)N(C)[C@@H](C(C)C)C(=O)O[C@H](C(C)C)C(=O)N1C` [ENNIATIN B1], the IC50 came to 2 µg/mL (≈ 3.06 µM) in the test on Candida albicans [3], 9 µg/mL (≈ 13.8 µM) in the test on Cryptococcus neoformans and 15 µg/mL (≈ 22.9 µM) in test [2]. The values for the minimum inhibitory concentration (MIC) against Candida albicans [3] and with Cryptococcus neoformans were 6.25 µg/mL (≈ 9.56 µM) and 25 µg/mL (≈ 38.2 µM), respectively.

As for `CCC(C)CC(C)/C=C(\C)[C@@H]1O[C@H](c2c(O)c([C@@]3(O)CCC(=O)C[C@H]3O)cn(C)c2=O)CC[C@H]1C` (stereo not given in full), the IC50 in the test with Aspergillus fumigatus was determined as 35 µg/mL (≈ 71.5 µM). The outcome in the test on Fusarium verticillioides and in the test with Aspergillus flavus was inactive.

For the compound `CCC(C)CC(C)/C=C(\C)[C@@H]1O[C@H](c2c(O)c([C@@]3(O)CCC(OC)(OC)C[C@@H]3O)cn(C)c2=O)CC[C@H]1C` (stereo not given in full), the outcome (in the test with Candida albicans [3]; with Cryptococcus neoformans; in test [2]; in the test on Aspergillus fumigatus; in the test with Fusarium verticillioides; with Aspergillus flavus) was inactive.

In the test on Candida albicans [3], `COC[C@H]1OC(=O)c2coc3c2[C@@]1(C)C1=C(C3=O)[C@@H]2CCC(=O)[C@@]2(C)C[C@H]1OC(C)=O` [WORTMANNIN] registered a concentration for half-maximal inhibition (IC50) of 0.25 µg/mL (≈ 0.584 µM) and a minimum inhibitory concentration (MIC) of 0.78 µg/mL (≈ 1.82 µM).

Consider `CCC(C)CC(C)/C=C(\C)[C@@H]1O[C@H](c2c(O)c(-c3ccc(O)cc3)cn(C)c2=O)CC[C@H]1C` (stereo not given in full), for which the outcome (with Candida albicans [3]; in the test with Cryptococcus neoformans; in test [2]; in the test on Aspergillus fumigatus; in the test with Fusarium verticillioides; in the test on Aspergillus flavus) was inactive.
